In ChEMBL document CHEMBL4732101, “Novel quinolone-based potent and selective HDAC6 inhibitors: Synthesis, molecular modeling studies and biological investigation” (Eur J Med Chem, 2021):
Active and inactive are the calls of the source. The rule behind the calls is not given here.

Legend:
[1] = Mutagenicity in Salmonella typhimurium TA100 at 5 to 230 uM measured after 90 mins in presence of rat liver S9 fraction by Ames test; assay type: toxicity, subcellular; conditions: salmonella enterica subsp. enterica serovar typhimurium, s9, 1.5 h, dose 5-230 µM
[2] = Stability of compound in pH 3 buffer assessed as parent compound remaining at 250 uM measured after 24 hrs by HPLC/UV/DAD method; assay type: physicochemical; conditions: read-out: Stabilty
In short: (§1)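 10 mM DMSO stock diluted to 250 µM (2.5% DMSO) in 50 mM acetic acid, pH 3.0, and shaken 24 h at 25 °C. For solubility, samples filtered, diluted 1:2, quantified by HPLC-UV at 254 nm against a standard. For stability, percent remaining taken as the 24 h peak area over the T0 peak area. Triplicate analyses averaged.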

HCT-116 = assay: Cytotoxicity against human HCT-116 cells assessed as reduction in cell viability measured after 24 hrs by MTT assay; assay type: functional, cell-based; conditions: HCT-116, 24 h
In short: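 HCT-116 cells grown in DMEM with 10% FBS, 2 mM L-glutamine and antibiotics. 2.5×10^4 cells/well treated in triplicate at 50, 25, 10, 5 and 1 µM for 12, 24 or 48 h. Then MTT 0.5 mg/ml for 3 h, supernatant removed, formazan dissolved in isopropanol, absorbance read at 570 nm. IC50 derived from the concentration series.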

[3] = Cytotoxicity against human PBMC cells assessed as reduction in cell viability at 90 uM measured after 24 to 48 hrs by GUAVA easyCyte cytometric method; assay type: cell-based; conditions: time 24-48 hrs
In short: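 PBMCs seeded at 1.5 x10^6/mL in complete medium and exposed to 15, 45 or 90 µM test compound, or DMSO vehicle, for 24 h and 48 h. Percentage of viable cells determined by flow cytometry with ViaCount reagent.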

[4] = Solubility of compound in pH 3 buffer at 250 uM measured after 24 hrs by HPLC/UV/DAD method; assay type: physicochemical; conditions: pH 3, 24 h; in short: as §1
U-937 = assay: Induction of apoptosis in human U-937 cells assessed as increase in PARP cleavage at 10 uM measured after 24 hrs by Western blot analysis; assay type: functional, cell-based
In short: (§2)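 HCT-116 or U937 cells treated at 10 µM for 12 and 24 h. […] Western blot used 40 µg total protein or 5 µg acid-extracted histone. Blots probed for cleaved PARP, acetylated tubulin, H3K9/14ac and Hsp90(AcLys294), normalized to GAPDH or H4. Compared with control cells by one-way ANOVA and Dunnett's test.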

[5] = Mutagenicity in Salmonella typhimurium TA100 at 5 to 230 uM measured after 90 mins in absence of rat liver S9 fraction by Ames test; assay type: toxicity; conditions: salmonella enterica subsp. enterica serovar typhimurium, s9, 1.5 h, dose 5-230 µM
NIH3T3 = assay: Cytotoxicity against mouse NIH/3T3 cells assessed as reduction in cell viability after 24 hrs by neutral red uptake assay; assay type: cell-based; conditions: NIH3T3, 24 h
In short: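 NIH3T3 fibroblasts seeded at 5 x 10^4 per well and cultured 24 h at 37 °C, 5% CO2. DMSO-solubilized samples added at 8 to 160 µM for 24 h; medium as negative control. Neutral Red medium applied 3 h, dye desorbed in acetic acid/ethanol, absorbance read at 540 nm. Three experiments, six replicates per concentration; viability normalized to % control.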

[6] = target: T1, Protein deacetylase HDAC6 (Homo sapiens) (UniProt Q9UBN7); assay: Inhibition of HDAC6 in human HCT-116 cells assessed as increase in alpha-tubulin acetylation at 10 uM measured after 12 to 24 hrs by Western blot analysis relative to control; assay type: cell-based; conditions: time 12-24 hrs; in short: as §2
T1 sequence (whole entry): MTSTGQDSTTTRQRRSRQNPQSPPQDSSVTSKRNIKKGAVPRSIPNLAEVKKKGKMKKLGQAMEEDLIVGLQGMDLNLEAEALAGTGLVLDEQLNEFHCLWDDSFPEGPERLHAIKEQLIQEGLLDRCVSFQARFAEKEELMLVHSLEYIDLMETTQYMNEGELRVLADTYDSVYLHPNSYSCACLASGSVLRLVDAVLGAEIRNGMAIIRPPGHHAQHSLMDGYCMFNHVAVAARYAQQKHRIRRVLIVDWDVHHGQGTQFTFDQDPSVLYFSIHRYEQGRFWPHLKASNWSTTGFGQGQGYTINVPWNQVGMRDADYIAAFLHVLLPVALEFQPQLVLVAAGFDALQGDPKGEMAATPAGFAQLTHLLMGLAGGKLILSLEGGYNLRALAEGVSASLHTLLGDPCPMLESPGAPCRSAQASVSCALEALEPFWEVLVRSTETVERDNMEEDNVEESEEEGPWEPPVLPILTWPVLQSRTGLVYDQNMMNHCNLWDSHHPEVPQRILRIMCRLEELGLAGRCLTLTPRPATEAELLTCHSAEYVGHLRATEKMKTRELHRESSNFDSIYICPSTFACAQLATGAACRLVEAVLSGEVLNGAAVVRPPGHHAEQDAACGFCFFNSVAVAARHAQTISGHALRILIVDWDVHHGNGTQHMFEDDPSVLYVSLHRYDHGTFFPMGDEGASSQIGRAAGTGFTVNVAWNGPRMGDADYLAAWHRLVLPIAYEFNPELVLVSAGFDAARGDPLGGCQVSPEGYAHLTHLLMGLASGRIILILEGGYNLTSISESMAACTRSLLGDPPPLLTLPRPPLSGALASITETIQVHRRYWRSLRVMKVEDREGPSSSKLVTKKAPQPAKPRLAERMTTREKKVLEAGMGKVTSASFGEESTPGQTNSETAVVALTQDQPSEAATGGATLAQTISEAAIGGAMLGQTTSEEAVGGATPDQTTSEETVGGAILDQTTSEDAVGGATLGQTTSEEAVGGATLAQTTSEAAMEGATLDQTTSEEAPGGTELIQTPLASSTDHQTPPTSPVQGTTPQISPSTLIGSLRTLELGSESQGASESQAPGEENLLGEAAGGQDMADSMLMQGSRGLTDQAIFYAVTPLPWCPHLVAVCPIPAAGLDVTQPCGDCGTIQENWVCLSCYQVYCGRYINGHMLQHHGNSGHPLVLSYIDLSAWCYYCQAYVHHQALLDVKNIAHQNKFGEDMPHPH

[7] = target: T1, Protein deacetylase HDAC6 (Homo sapiens); assay: Inhibition of HDAC6 in human HCT-116 cells assessed as increase in Hsp90(AcLys294) acetylation at 10 uM measured after 12 to 24 hrs by Western blot analysis; assay type: cell-based; conditions: time 12-24 hrs; in short: as §2

remaining at 24 h, 250 µM [2]: > 95% | solubility [4]: Soluble | fold change (FC) [6]: > 9 | inhibition [7]: Active
SMILES: CCN(CC)Cc1ccc(Cn2c(=O)c(OCc3ccc(C(=O)NO)cc3)c(-c3cccnc3)c3ccccc32)cc1
Activity [1]: Non-Toxic | IC50 (HCT-116): 25.7 µM | Activity [3]: Toxic | Activity (U-937): Active | Activity [5]: Non-Toxic | IC50 (NIH3T3): 90 µM
